High-throughput results deposited in PubChem by several laboratories.
HNF4A DNA FP: change in binding of human HNF4 alpha to DNA; P41235; HNF4a-FITC DNA binding, fluorescence polarization, 1 h; activity change, % at 10 µM; hit rate 0.3% among 360,000; AID 1224865; in the data active = activity change above about 30%, passing the limit was not always enough
IDE act: activators of human insulin-degrading enzyme in cells | AID 493087 | HEK cells, FAbeta-B cleavage, fluorescence polarization; 0% vehicle, 100% cell-free pure enzyme wells | hit rate 0.073% among 340,000 | activation, % at 5.96 µM;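 active = activation above the mean of all tested compounds plus 3 SD, set per screening campaign, cut at about 17% in these data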
TPT1 inhibitor: blocks Candida albicans tRNA 2'-phosphotransferase | recombinant caTPT1, FP RNA substrate dephosphorylation | inhibition, % at 5 µM | hit rate 0.81% among 300,000 | AID 1962;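 active = inhibition above the mean of all tested compounds plus 3 SD, set per screening campaign, cut at about 24% in these data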
IDE cell inh: inhibits human insulin-degrading enzyme in HEK cells | P14735 | FAbetaB cleavage, fluorescence polarization | inhibition, % at 5.59 µM | hit rate 0.41% among 320,000 | AID 434962;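 active = percent inhibition above the average of all tested compounds plus 3 SD, set per screening campaign, cut at about 16% in these data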;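 also: IDE supplied by intact live HEK cells; FP after avidin binding of uncleaved biotin substrate so inhibition keeps polarization high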
Rpn11 block: Rpn11 (human) deubiquitinase inhibition | hit rate 0.59% among 360,000 | human 26S proteasome, Ub4-pepOG fluorescence polarization; 20S core pre-blocked with epoxomicin | O00487 | inhibition, % at 20 µM;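 active = inhibition at 20 µM, scaled to each plate's controls, above about 33%, limit read from the data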
Target sequence (O00487 whole entry, looked up): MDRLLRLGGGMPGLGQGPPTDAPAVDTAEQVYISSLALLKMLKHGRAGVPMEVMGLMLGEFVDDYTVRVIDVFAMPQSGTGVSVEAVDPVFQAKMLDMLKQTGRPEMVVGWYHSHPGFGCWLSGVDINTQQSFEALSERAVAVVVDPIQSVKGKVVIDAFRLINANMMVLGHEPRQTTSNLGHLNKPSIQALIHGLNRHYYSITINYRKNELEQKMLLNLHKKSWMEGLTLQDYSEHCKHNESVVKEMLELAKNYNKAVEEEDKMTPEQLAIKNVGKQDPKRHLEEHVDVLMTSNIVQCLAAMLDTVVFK
CSN deneddyl inh: inhibitors of human CSN-mediated cullin deneddylation | AID 651999 | hit rate 0.38% among 360,000 | inhibition, % at 12.5 µM | Purified CSN, SCF-Nedd8-OG deneddylation, fluorescence polarization | Q92905;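 active = pattern-corrected inhibition above about 35%, with an unprinted fluorescence ratio check between 0.5 and 1.5, limit read from the data, passing the limit was not always enough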
Target sequence (Q92905 whole entry, looked up, one chain of several): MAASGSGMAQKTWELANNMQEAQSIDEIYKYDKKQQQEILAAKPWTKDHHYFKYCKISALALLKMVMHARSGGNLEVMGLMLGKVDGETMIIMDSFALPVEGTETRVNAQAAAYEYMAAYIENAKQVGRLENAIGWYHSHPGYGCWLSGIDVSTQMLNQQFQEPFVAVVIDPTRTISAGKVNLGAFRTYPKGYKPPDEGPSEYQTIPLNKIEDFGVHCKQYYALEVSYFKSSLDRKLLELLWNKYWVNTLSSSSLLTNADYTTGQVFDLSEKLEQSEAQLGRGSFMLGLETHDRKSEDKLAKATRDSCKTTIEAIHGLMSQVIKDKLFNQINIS
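Assay system: HEK293T-derived human Csn5 enzyme; quantity: 0.24 nM enzyme; medium: Tris/NaCl/DTT buffer, pH 7.5; also added: substrate SCFSkp2-Nedd8OG, 10 nM; doses: 12.5 µM compound; schedule: 90 min reaction at room temperature; signal: FP; read-out: % inhibition of substrate cleavage by Csn5; benchmarks: substrate-only high control, full reaction low control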
Rpn11 inh conf: confirmation of human proteasome Rpn11 inhibitors; shares compounds with Rpn11 block; purified human 26S proteasome, Ub4-pepOG fluorescence polarization; proteasome pretreated with epoxomicin; inhibition, % at 20 µM; hit rate 29% among 1,900; AID 602318
MMP-2 counter: blocks human MMP-2, flagging nonselective RPN11 hits; shares compounds with Rpn11 block; AID 602330; recombinant MMP-2, FRET peptide cleavage fluorescence; hit rate 4% among 1,900; inhibition, % at 20 µM;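 also: human MMP-2 activated beforehand with APMA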
Thrombin inh: counter-screen for RPN11 inhibitors: inhibition of bovine thrombin; shares compounds with Rpn11 block; bovine thrombin cleavage of Ub4-pepOG, fluorescence polarization; inhibition, % at 20 µM; hit rate 13% among 1,900;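 active = mean inhibition at least 40% at 20 µM, or signal 3 deviations below plate average, so some actives read negative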
Numbers stand for hits; – = inactive; · = not tested or not shown; + = active, no number. A selection: hits, their analogues and other compounds. The true share with any hit is near 1.7%. Rule as the data show it, unless noted: active = inhibition above about 40%; inactive = the rest.

SMILES	HNF4A DNA FP	IDE act	TPT1 inhibitor	IDE cell inh	Rpn11 block	CSN deneddyl inh	Rpn11 inh conf	MMP-2 counter	Thrombin inh
Cc1ccccc1NC(=O)CSc1nc(O)cc(=O)n1C	–	–	–	–	–	–	·	·	·
CO/N=C\c1cc(C(=O)c2ccc(Cl)cc2Cl)cn1C	–	·	–	–	–	–	·	·	·
CCOC(=O)C1(CC2CC2)CCN(C(=O)c2cccnc2C)CC1	–	–	–	–	–	–	·	·	·
COc1ccc2c(c1)CCc1sc(NC(=O)c3ccco3)nc1-2	–	–	–	–	–	–	·	·	·
COc1cc(SC#N)ccc1N=Cc1c(C)[nH]n(-c2ccc(Cl)cc2)c1=O	–	–	–	–	141	–	–	–	–
CC(C)C[C@H](NC(=O)C1CC(=O)N(c2ccc3c(c2)OCCO3)C1)C(=O)N1CCCCC1 (stereo not given in full)	–	–	–	–	–	–	·	·	·
CC(C)C[C@@H]1CN(CCCC[C@H]2CNC(=O)C(=O)N2CCC2CCCCC2)C(=O)C(=O)N1CC1CCCCC1	–	·	·	·	·	–	·	·	·
CCOC(=O)c1nnn2c1nc(Nc1cccc(C(F)(F)F)c1)c1ccccc12	–	·	–	–	64	–	–	–	–
O=C(CN1CCCCC1)Nc1ccc(N2CCCCCC2)cc1	72	–	–	–	88	–	–	–	–
COc1cc(S(=O)(=O)N2CCN(Cc3ccc4c(c3)OCO4)CC2)ccc1NC(C)=O	–	·	·	–	65	–	–	–	–
O=C(Nc1ccccc1-c1nc2ccccc2s1)C1=COCCO1	–	–	–	–	62	–	–	–	–
Cc1nc2ccc(N)cc2c(=O)n1Cc1ccc(Cl)cc1	–	–	–	–	–	–	·	·	·
Oc1ccccc1N=Cc1c(O)ccc2ccccc12	–	–	·	·	·	–	·	·	·
CCN(CC)c1nc2c3c(nc4c(c3c1C#N)CC(=O)N4c1ccc(Cl)cc1)NC(C)=N2	–	–	–	–	43	–	–	–	–
CN(C)C(CNC(=S)Nc1ccc(Cl)cc1)c1cccnc1 (stereo not given)	–	–	–	–	–	–	·	·	·
O=C(NC12CC3CC(CC(C3)C1)C2)N1CCC(O)CC1	–	–	–	–	111.1	–	–	–	–
Cc1nnc(SCC(=O)N2N=C(c3ccc(Cl)cc3)CC2c2ccco2)[nH]c1=O (stereo not given)	–	–	–	–	74	–	–	–	–
O=C(NCC1CCCO1)C(c1cccs1)N(Cc1cccs1)C(=O)c1ccc(-c2ccccc2)[nH]1 (stereo not given)	–	–	–	–	52	–	–	–	–
Cc1ccc2nc(/N=C(\N)NC(=O)N3c4ccccc4Sc4ccccc43)nc(C)c2c1	–	–	–	–	45	–	–	–	–
N#Cc1ccc(OCC(=O)n2cc(C(=O)c3cc(Cl)cc(Cl)c3O)cn2)cc1	·	·	–	–	·	·	·	·	·
O=C(Cc1cccc2ccccc12)N1CCCc2ccccc21	–	–	–	–	–	–	·	·	·
CC(C)S(=O)(=O)C1=NSC2=NC(=O)/C(=C\c3ccc(-c4ccccc4)o3)C(=N)N21	–	–	–	–	51	–	–	–	–
O=C(COC(=O)c1cc2ccccc2cc1O)NC(=O)NCc1ccco1	–	–	–	–	44	–	–	–	–
COc1ccc2oc(C(=O)OCC(=O)N(C)C3CCCCC3)c(C)c2c1	–	–	–	–	–	–	·	·	·
CCOC(=O)c1ccc(NC(=O)CN2C(=O)NC3(CCCCCCC3)C2=O)cc1	–	–	·	–	–	–	·	·	·
SMILES	HNF4A DNA FP	IDE act	TPT1 inhibitor	IDE cell inh	Rpn11 block	CSN deneddyl inh	Rpn11 inh conf	MMP-2 counter	Thrombin inh
Cc1ccc2c(C)nc(/N=C(\N)NC(=O)N3c4ccccc4Sc4ccccc43)nc2c1	–	–	–	–	–	–	·	·	·
CC(Nc1ccc2ccccc2c1)C(=O)N/N=C/c1ccncc1 (stereo not given)	–	–	·	–	–	–	·	·	·
CCOC(=O)/C(C#N)=N/Nc1ccccc1OC	–	–	–	–	40	–	–	–	–
O=C1CCN(Cc2ccccc2)S(=O)(=O)c2ccc(F)cc21	–	–	·	–	–	–	·	·	·
O=C(C=Cc1ccc2c(c1)OCO2)c1ccccc1	–	–	·	·	–	–	·	·	·
CN1CCC[C@H]1CCNc1ccc2c(=O)c3ccccc3n(C)c2c1	–	–	·	·	48	–	–	–	–
CCCCCCSc1ccc(-c2nc3cc(C)ccn3c2NC2CCCCC2)cc1	–	–	·	–	58.1	–	–	–	–
O=C1CS(=O)(=O)N(Cc2ccccc2F)c2ccc(Br)cc21	–	–	·	·	50	–	–	–	–
Cc1ccn2c(NC3CCCCC3)c(C)nc2c1	–	–	–	–	–	–	·	·	·
CCN(CC)S(=O)(=O)c1cc(OC)ccc1N=Nc1ccc(O)c2ncccc12	–	–	·	·	50	–	48	43	–
CN1C/C(=C/c2ccncc2)C(=O)/C(=C/c2ccncc2)C1	–	–	–	–	–	–	·	·	·
COc1ccc(S(=O)(=O)N2CCN(Cc3ccc4c(c3)OCO4)CC2)cc1F	–	–	–	–	–	–	·	·	·
COc1cc(C=C2CCCC(=Cc3ccc(OCC4CO4)c(OC)c3)C2=O)ccc1OCC1CO1 (stereo not given)	–	·	·	·	50.7	–	–	–	–
COCCCN1C(=O)C(CC(=O)NCCCN(C)C)CC(C(=O)N(C(C)C)C(C)C)=C1C (stereo not given)	–	·	·	·	–	–	·	·	·
CS(=O)(=O)Oc1ccc2c(c1)O/C(=C\c1cccc([N+](=O)[O-])c1)C2=O	–	–	·	·	–	–	·	·	·
CCCCCCSc1cc(-c2nc3cc(C)ccn3c2NC2CCCCC2)ccc1OC	–	–	–	–	52.5	–	–	–	–
COc1ccc(CN2C(=O)c3cccnc3C2Nc2ccc(C)cc2)cc1 (stereo not given)	–	–	–	–	47	–	–	–	–
Cc1ccnc(NC(=O)C2CCCN(S(=O)(=O)c3ccc4[nH]c(=O)ccc4c3)C2)c1 (stereo not given)	–	–	–	–	–	–	·	·	·
Cc1cc(NC(=O)c2cccc(S(=O)(=O)N(C)C)c2)n(-c2ccccn2)n1	–	–	–	–	92	–	–	–	–
COC(=O)Cn1cnc2c(nnn2-c2cccc(OC)c2)c1=O	–	–	–	–	–	–	·	·	·
COc1ccc(CC(=O)N/N=C(\C)c2cccs2)cc1	–	–	–	–	–	–	·	·	·
